{"data": "Measurements collected from several papers", "PDE1C": "Dual specificity calcium/calmodulin-dependent 3',5'-cyclic nucleotide phosphodiesterase 1C (PDE1C, Homo sapiens, UniProt Q14123)", "F11": "Coagulation factor XI (F11, Homo sapiens, UniProt P03951)", "HDAC5": "Histone deacetylase 5 (HDAC5, Homo sapiens, UniProt Q9UQL6)", "A disintegrin and metalloproteinase with thrombospondin motifs 7": "A disintegrin and metalloproteinase with thrombospondin motifs 7 (Homo sapiens, UniProt Q9UKP4)", "note": "Each line is one published result; the experiments were not run side by side. pIC50: −log10 of the molar value."}
{"Compound": "Cc1cc2c(c(=O)[nH]1)C(=O)O/C2=C\\c1ccccc1OCC1CC1", "target": "PDE1C", "assay": "enzyme activity, inhibitor, radiometric", "pIC50": 6.72}
{"Compound": "O=c1oc(-c2ccco2)nc2ccccc12", "target": "F11", "assay": "enzyme activity, inhibitor, absorbance", "setting": "pH 7.4", "pIC50": "< 4.30"}
{"Compound": "O=C(NO)c1cncc(OS(=O)(=O)Oc2ccc(-n3ccnc3)cc2)c1", "target": "HDAC5", "assay": "enzyme activity, inhibitor, fluorescence", "pIC50": 5.45}
{"Compound": "CCCC(=O)NCCCN1CCc2c([nH]c3ccc(Cl)cc23)C1", "target": "Sodium-dependent dopamine transporter (SLC6A3, Homo sapiens, UniProt Q01959, F155Y)", "assay": "transporter uptake, inhibitor", "pIC50": 4.74}
{"Compound": "Cc1cc2c(c(=O)[nH]1)C(=O)O/C2=C\\c1cc(F)ccc1OCCN1CCOCC1", "target": "PDE1C", "assay": "enzyme activity, inhibitor, radiometric", "pIC50": 7.51}
{"Compound": "O=c1oc(-c2cccnc2)nc2ccccc12", "target": "F11", "assay": "enzyme activity, inhibitor, absorbance", "setting": "pH 7.4", "pIC50": "< 4.30"}
{"Compound": "O=C(NO)c1cncc(OS(=O)(=O)Oc2ccc3ccccc3c2)c1", "target": "HDAC5", "assay": "enzyme activity, inhibitor, fluorescence", "pIC50": 5.09}
{"Compound": "Cn1nccc1[C@]1(CNC(=O)c2ccc(Cl)c(F)c2-c2ccc(C(F)(F)F)cc2)NC(=O)NC1=O", "target": "A disintegrin and metalloproteinase with thrombospondin motifs 7", "assay": "enzyme activity, inhibitor, FRET", "pIC50": 8.49}
{"Compound": "Cc1cc2c(c(=O)[nH]1)C(=O)O/C2=C\\c1ccc(F)cc1OC(C)C", "target": "PDE1C", "assay": "enzyme activity, inhibitor, radiometric", "pIC50": 6.15}
{"Compound": "Cn1nccc1[C@]1(CNC(=O)c2ccc(C(F)(F)F)c(F)c2-c2ccc(C(F)(F)F)cc2)NC(=O)NC1=O", "target": "A disintegrin and metalloproteinase with thrombospondin motifs 7", "assay": "enzyme activity, inhibitor, FRET", "pIC50": 8.02}
{"Compound": "COc1ccc(C[C@H]2COC(=O)[C@@H]2Cc2ccc(OCC(=O)Nc3ccc(C(=O)Nc4ccccc4N)cc3)c(OC)c2)cc1OC", "target": "HDAC5", "assay": "enzyme activity, inhibitor", "pIC50": "< 5.00"}
{"Compound": "Cn1nccc1[C@]1(CNC(=O)c2ccccc2-c2ccc(C(F)(F)F)cc2)NC(=O)NC1=O", "target": "A disintegrin and metalloproteinase with thrombospondin motifs 7", "assay": "enzyme activity, inhibitor, FRET", "pIC50": 7.92}
{"Compound": "CCOc1ccccc1/C=C1\\OC(=O)c2c1cc(C)[nH]c2=O", "target": "PDE1C", "assay": "enzyme activity, inhibitor, radiometric", "pIC50": 6.83}
{"Compound": "O=C(/C=C/c1ccc(O)c2oc(-c3ccc(O)c(O)c3)cc12)O[C@H](Cc1ccc(O)c(O)c1)C(=O)O", "target": "YTH domain-containing family protein 2 (YTHDF2, Homo sapiens, UniProt Q9Y5A9)", "assay": "ligand displacement, FP", "pIC50": 5.22}
{"Compound": "O=C1NC(=O)[C@](CNC(=O)c2cnn(-c3ccc(F)cc3)n2)(C2CC2)N1", "target": "A disintegrin and metalloproteinase with thrombospondin motifs 7", "assay": "enzyme activity, inhibitor, FRET", "pIC50": 7.59}
